Assay [1] deals with T1, Kappa-type opioid receptor (Cavia porcellus, UniProt P41144). The experiment in a line: Inhibition of [3H]U-69593 radioligand binding to Guinea pig opioid receptor kappa 1.
Assay [2] has as its target Opioid receptors; mu & delta (Rattus norvegicus) (UniProt P33533+P33535). The assay is described as follows: Selectivity as the ratio of IC50 value against mu receptor to that of delta receptor. It is filed as protein assay.
Assay [3] has as its target Mu-type opioid receptor (Rattus norvegicus, UniProt P33535). The assay is described as follows: Inhibition of [3H]DAMGO radioligand binding to rat brain opioid receptor mu 1. Summed up: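 Rat brain membranes labelled with [3H]DAMGO (1-3 nM). Incubation 4 h at 25 °C in 50 mM Tris-HCl pH 7.4 with protease inhibitor cocktail. Nonspecific binding with 20 μM levallorphan. 8-10 drug concentrations, run twice. Dilutions in 10 mM Tris-HCl pH 7.4 with 1 mg/mL BSA. IC50 from curve fitting.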

Assay [4] addresses Delta-type opioid receptor (Rattus norvegicus, UniProt P33533). The assay is described as follows: Inhibition of [3H]DADLE radioligand binding to rat brain opioid receptor delta 1.
The target of assay [5] is Delta-type opioid receptor (Mus musculus) (UniProt P32300). The experiment in a line: (§1) Opioid activity against delta-receptor of isolated mouse vas deferens(MVD) at 30 uM. A digest of the protocol:
(§2)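 Electrically stimulated contractions of male ICR mouse vas deferens (25-40 g mice) and male Hartley guinea pig ileum longitudinal muscle myenteric plexus strips (250-500 g animals). Tissues held in 37 °C oxygenated Krebs bicarbonate (Mg-free for MVD) at 1 g tension (0.5 g for MVD). Percent inhibition is the contraction height in the 1 min before agonist versus at maximal inhibition. IC50 from nonlinear least squares fit over 2-4 tissues.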

Assay [6] has as its target Delta-type opioid receptor (Mus musculus, UniProt P32300). Described as §1. Summed up: as §2
Assay [7] concerns the target Mu-type opioid receptor (Cavia porcellus, UniProt P97266). The assay is described as follows: The opioid activity against the mu-receptor in the isolated guinea pig ileum(GPI). The class given is tissue-based. A digest of the protocol: as §2
In assay [8] the target is T1, Kappa-type opioid receptor. The assay is described as follows: Inhibition of [3H]-U-69,593 radioligand binding to Guinea pig Opioid receptor kappa 1; not determined. A digest of the protocol: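 Guinea pig brain membranes depleted of μ and δ sites by pretreatment with irreversible ligands BIT and FIT, labelled with [3H]-U69,593 (1.2-2.3 nM). Incubation 4-6 h at 25 °C in 50 mM Tris-HCl pH 7.4 with protease inhibitor cocktail and 1 μg/mL captopril. Nonspecific binding with 1 μM U69,593. 8-10 drug concentrations, run twice. IC50 from curve fitting.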

pIC50: −log10 of the molar value. Values joined by “and” are separate entries in the source; they are usually repeats but may differ in a detail not shown here. Equal entries are not always repeated.

Sequence of Delta-type opioid receptor (Rattus norvegicus, UniProt P33533) (P33533 whole entry): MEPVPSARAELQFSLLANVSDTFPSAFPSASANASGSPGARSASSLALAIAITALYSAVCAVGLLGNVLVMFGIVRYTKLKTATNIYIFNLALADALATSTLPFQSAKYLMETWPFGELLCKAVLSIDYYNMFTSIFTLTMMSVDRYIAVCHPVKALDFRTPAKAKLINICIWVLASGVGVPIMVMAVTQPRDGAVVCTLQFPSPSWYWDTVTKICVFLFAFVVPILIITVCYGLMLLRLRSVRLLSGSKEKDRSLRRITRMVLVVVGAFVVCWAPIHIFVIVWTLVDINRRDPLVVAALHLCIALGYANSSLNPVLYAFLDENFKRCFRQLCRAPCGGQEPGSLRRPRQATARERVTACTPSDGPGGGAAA
Sequence of Opioid receptors; mu & delta (Rattus norvegicus) (P33533 whole entry, looked up): as the sequence (P33533 whole entry) above
Sequence of Opioid receptors; mu & delta (Rattus norvegicus) (P33535 whole entry, looked up): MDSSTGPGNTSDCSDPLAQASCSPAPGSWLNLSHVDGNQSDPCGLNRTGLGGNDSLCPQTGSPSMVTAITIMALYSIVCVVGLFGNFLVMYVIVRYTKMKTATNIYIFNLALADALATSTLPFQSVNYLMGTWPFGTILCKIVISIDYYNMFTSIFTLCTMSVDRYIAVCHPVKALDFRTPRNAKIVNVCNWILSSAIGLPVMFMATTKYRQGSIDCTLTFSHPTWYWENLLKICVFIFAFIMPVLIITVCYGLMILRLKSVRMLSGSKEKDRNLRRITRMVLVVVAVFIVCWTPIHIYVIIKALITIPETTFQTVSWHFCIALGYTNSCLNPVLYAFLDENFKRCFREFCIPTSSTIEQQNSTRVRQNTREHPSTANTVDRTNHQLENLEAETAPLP
T1 sequence (P41144 whole entry): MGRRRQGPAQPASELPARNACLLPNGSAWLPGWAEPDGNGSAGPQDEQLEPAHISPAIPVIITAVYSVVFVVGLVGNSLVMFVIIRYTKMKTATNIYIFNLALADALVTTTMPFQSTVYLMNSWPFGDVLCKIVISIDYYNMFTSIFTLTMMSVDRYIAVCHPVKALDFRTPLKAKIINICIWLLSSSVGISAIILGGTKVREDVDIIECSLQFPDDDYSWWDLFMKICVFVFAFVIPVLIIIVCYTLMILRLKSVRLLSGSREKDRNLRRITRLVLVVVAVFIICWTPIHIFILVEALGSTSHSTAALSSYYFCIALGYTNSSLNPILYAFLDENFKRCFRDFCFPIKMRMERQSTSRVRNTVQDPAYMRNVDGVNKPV
Sequence of Mu-type opioid receptor (Cavia porcellus, UniProt P97266) (P97266 whole entry): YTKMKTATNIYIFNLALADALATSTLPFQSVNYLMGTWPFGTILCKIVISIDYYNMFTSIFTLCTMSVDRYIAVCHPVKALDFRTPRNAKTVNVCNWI
Sequence of Mu-type opioid receptor (Rattus norvegicus, UniProt P33535) (P33535 whole entry): as the sequence (P33535 whole entry, looked up) above
Sequence of Delta-type opioid receptor (Mus musculus, UniProt P32300) (P32300 whole entry): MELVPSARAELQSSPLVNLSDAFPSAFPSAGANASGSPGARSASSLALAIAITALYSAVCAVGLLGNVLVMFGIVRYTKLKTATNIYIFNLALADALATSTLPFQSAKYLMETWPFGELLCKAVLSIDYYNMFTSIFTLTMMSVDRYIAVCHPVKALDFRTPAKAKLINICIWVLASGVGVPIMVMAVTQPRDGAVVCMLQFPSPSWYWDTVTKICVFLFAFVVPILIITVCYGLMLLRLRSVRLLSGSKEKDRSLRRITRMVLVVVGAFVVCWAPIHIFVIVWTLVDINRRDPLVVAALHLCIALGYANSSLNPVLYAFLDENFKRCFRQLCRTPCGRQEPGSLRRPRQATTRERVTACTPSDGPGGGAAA
Sequence of Delta-type opioid receptor (Mus musculus) (P32300 whole entry): as above

For orientation: pIC50 means −log10 of the IC50, conventionally taken in molar units. Read a low pIC50 as a large IC50. On to `Oc1cccc(C23CCN(CC4CC4)C(Cc4[nH]c5ccccc5c42)C3)c1` (stereo not drawn), for which the figures for the pIC50 (in assay [1]; at Mu-type opioid receptor [3]; in assay [4]) were 6.03, 6.74 and 7.08, respectively. The Selectivity in assay [2] turned out to be 2.14.

Take `CN1CCC2(c3cccc(O)c3)CC1C[C@@H](NC(=O)Cc1ccccc1)C2` (stereo partly drawn): the pIC50 in assay [1] is 5.65; at Mu-type opioid receptor [3] it was 6.92; in assay [4] it was 6.64. Besides, the Selectivity in assay [2] came to 0.52.

For `CCCCCCN1CCC2(c3cccc(O)c3)CC1Cc1[nH]c3ccccc3c12` (stereo not drawn), the figures for the pIC50 (in assay [1]; at Mu-type opioid receptor [3]; in assay [4]) were less than 6.00, 7.15 and 7.47, respectively. Further, the Selectivity in assay [2] was 2.08.

Regarding `CN1CCC2(c3cccc(O)c3)CC(=O)CC1C2` (stereo in doubt; 13) [listing 1 of 2 here], the Selectivity in assay [2] turned out to be 0.03.

As to `CCN1CCC2(c3cccc(O)c3)CC1Cc1[nH]c3ccccc3c12` (stereo not drawn), the pIC50 in assay [1] is less than 6.00; at Mu-type opioid receptor [3] it was 5.90; in assay [4], 6.63. Further, the Selectivity in assay [2] came to 5.4.

For `CCCCCN1CCC2(c3cccc(O)c3)CC1Cc1[nH]c3ccccc3c12` (stereo not drawn), the pIC50 in assay [1] is 6.00; on Mu-type opioid receptor [3] it was 7.63; in assay [4] it was 8.16. Moreover, the Selectivity in assay [2] came out at 3.41.

As for `Oc1cccc(C23CCN(CCc4ccccc4)C(Cc4[nH]c5ccccc5c42)C3)c1` (single isomer, unassigned; (+)) [listing 1 of 2 here], the Selectivity in assay [2] was less than 0.09.

For `CN1CCC2(c3cccc(O)c3)CC1C[C@@H](NC(=O)c1ccccc1)C2` (stereo partly drawn), the pIC50 in assay [1] is 5.25; in assay [4], 6.31.

What is called inhibition is the relative decrease from the control value, in per cent. High values mean a response far below the control, low ones a response near the control. `CN1CCC2(c3cccc(O)c3)CCCC1C2` (stereo in doubt; (-)-1) [listing 1 of 2 here]: the Selectivity in assay [2] was less than 0.02. Further, the inhibition in assay [5] worked out at 26%.

Regarding `Oc1cccc(C23CCN(CCc4ccccc4)C(Cc4[nH]c5ccccc5c42)C3)c1` (stereo not drawn) [listing 1 of 2 here], in assay [2], the Selectivity came to 8.88.

As for `CN1CCC2(c3cccc(O)c3)CC(=O)CC1C2` (stereo in doubt; 13) [listing 2 of 2 here], the pIC50 in assay [1] was 5.69; on Mu-type opioid receptor [3], 7.67; in assay [4] it was 6.14.

In the case of `Oc1cccc(C23CCNC(Cc4[nH]c5ccccc5c42)C3)c1` (stereo not drawn), the pIC50 in assay [1] was less than 5.00; on Mu-type opioid receptor [3] it was 6.45; in assay [4], 7.16. Besides, in assay [2], the Selectivity worked out at 5.14.

On to `Oc1cccc(C23CCN(CCc4ccccc4)C(Cc4[nH]c5ccccc5c42)C3)c1` (stereo not drawn) [listing 2 of 2 here], for which the pIC50 is less than 6.00 in assay [1], 7.30 on Mu-type opioid receptor [3] and 8.24 in assay [4].

For the compound `Oc1cccc(C23CCN(CCc4ccccc4)C(Cc4[nH]c5ccccc5c42)C3)c1` (single isomer, unassigned; (-)) [listing 1 of 2 here], in assay [2], the Selectivity is 4.03.

On to `CN1CCC2(c3cccc(O)c3)CC1Cc1[nH]c3c(ccc4ccccc43)c12` (stereo not drawn), for which the figures for the pIC50 (in assay [1]; on Mu-type opioid receptor [3]; in assay [4]) were less than 6.00, 6.68 and 7.90, respectively. Besides, the Selectivity in assay [2] was found to be 16.5.

For the compound `CN1CCC2(c3cccc(O)c3)C/C(=N/Nc3ccccc3)CC1C2` (stereo not drawn), the results for the pIC50 (in assay [1]; at Mu-type opioid receptor [3]; in assay [4]) were 6.62, 8.06 and 6.95, respectively. Further, the Selectivity in assay [2] is 0.08.

In the case of `CN1CCC2(c3cccc(O)c3)CC(=O)CC1C2` (single isomer, unassigned; (+)) [listing 1 of 2 here], the Selectivity in assay [2] amounted to 0.12.

Turning to `CN1CCC2(c3cccc(O)c3)CC(=O)CC1C2` (single isomer, unassigned; (+)) [listing 2 of 2 here], the pIC50 in assay [1] is 5.29; at Mu-type opioid receptor [3], 6.86; in assay [4] it was 5.94.

Turning to `CN1CCC2(c3cccc(O)c3)CC(=O)CC1C2` (single isomer, unassigned; (-)) [listing 1 of 2 here], the results for the pIC50 (in assay [1]; on Mu-type opioid receptor [3]; in assay [4]) were 6.01, 7.47 and 6.56, respectively.

With `CN1CCC2(c3cccc(O)c3)CCCC1C2` (single isomer, unassigned; (+)) [listing 1 of 2 here], the pIC50 is 6.04 in assay [1]; 7.67 on Mu-type opioid receptor [3]; 6.25 in assay [6]; less than 6.00 in assay [4]; 6.77 at Mu-type opioid receptor [7].

As to `CN1CCC2(c3cccc(O)c3)Cc3[nH]c4c(ccc5ccccc54)c3C1C2` (stereo not drawn), the pIC50 in assay [1] was less than 6.00; on Mu-type opioid receptor [3], 6.44; in assay [4], 5.98. In assay [2], the Selectivity came out at 0.35.

On to `CCCCCCCN1CCC2(c3cccc(O)c3)CC1Cc1[nH]c3ccccc3c12` (stereo not drawn), for which the pIC50 was less than 6.00 in assay [1], 7.18 on Mu-type opioid receptor [3] and 7.33 in assay [4]. The Selectivity in assay [2] was 1.43.

In the case of `Oc1cccc(C23CCN(CCc4ccccc4)C(Cc4[nH]c5ccccc5c42)C3)c1` (single isomer, unassigned; (+)) [listing 2 of 2 here], the results for the pIC50 (in assay [1]; on Mu-type opioid receptor [3]; in assay [4]) were less than 6.00, 7.05 and less than 6.00, respectively.

For `CN1CCC2(c3cccc(O)c3)CC1Cc1[nH]c3ccc4ccccc4c3c12` (stereo not drawn), the negative logarithm of the IC50 (pIC50) is less than 6.00 in assay [1], less than 6.00 at Mu-type opioid receptor [3] and less than 5.00 in assay [4].

Turning to `C=CCN1CCC2(c3cccc(O)c3)CC1Cc1[nH]c3ccccc3c12` (stereo not drawn), the values for the pIC50 (in assay [1]; at Mu-type opioid receptor [3]; in assay [4]) were 5.67, 6.44 and 6.85, respectively. In assay [2], the Selectivity turned out to be 2.58.

For `Oc1cccc(C23CCN(CCc4ccccc4)C(Cc4[nH]c5ccccc5c42)C3)c1` (single isomer, unassigned; (-)) [listing 2 of 2 here], the pIC50 in assay [1] is less than 6.00; on Mu-type opioid receptor [3], 7.60; in assay [4], 8.21.

Take `CN1CCC2(c3cccc(O)c3)CCCC1C2` (stereo in doubt; (-)-1) [listing 2 of 2 here]: the pIC50 in assay [1] was 6.09; on Mu-type opioid receptor [3], 7.68; in assay [4], less than 6.00; against Mu-type opioid receptor [7], 6.19.

Consider `CN1CCC2(c3cccc(O)c3)Cc3nc4ccccc4cc3C1C2` (stereo not drawn), for which, in assay [1], the pIC50 is 6.71.

Regarding `CCCCN1CCC2(c3cccc(O)c3)CC1Cc1[nH]c3ccccc3c12` (stereo not drawn), the pIC50 in assay [1] was less than 6.00; at Mu-type opioid receptor [3] it was 7.14; in assay [4], 7.74. In addition, the Selectivity in assay [2] was determined as 4.02.

With `CN1CCC2(c3cccc(O)c3)CC1Cc1[nH]c3ccccc3c12` (stereo not drawn), the negative logarithm of the IC50 (pIC50) is less than 6.00 in assay [1]; 7.67 and 7.53 at Mu-type opioid receptor [3]; 5.86 and 6.46 in assay [6]; 5.71 and 5.68 at Mu-type opioid receptor [7].

As for `CN1CCC2(c3cccc(O)c3)CCCC1C2` (single isomer, unassigned; (+)) [listing 2 of 2 here], the Selectivity in assay [2] is less than 0.02.

In the case of `CN1CCC2(c3cccc(O)c3)CC1Cc1[nH]c3ccccc3c12` (single isomer, unassigned; (-)) [listing 1 of 2 here], the Selectivity in assay [2] stood at 2.54.

In the case of `CN1CCC2(c3cccc(O)c3)Cc3[nH]c4ccccc4c3C1C2` (stereo not drawn), the figures for the pIC50 (in assay [1]; on Mu-type opioid receptor [3]; in assay [4]) were 6.10, 7.36 and less than 6.00, respectively. For the same compound, the Selectivity in assay [2] is less than 0.04.

In the case of `Oc1cccc(C23CCN(Cc4ccccc4)C(Cc4[nH]c5ccccc5c42)C3)c1` (stereo not drawn), the values for the pIC50 (in assay [1]; at Mu-type opioid receptor [3]; in assay [4]) were 7.05, 6.29 and 6.74, respectively. The Selectivity in assay [2] amounted to 2.76.

As for `CN1CCC2(c3cccc(O)c3)CC(=O)CC1C2` (single isomer, unassigned; (-)) [listing 2 of 2 here], in assay [2], the Selectivity turned out to be 0.12.

With `CCCN1CCC2(c3cccc(O)c3)CC1Cc1[nH]c3ccccc3c12` (stereo not drawn), the pIC50 was less than 6.00 in assay [1], 6.52 on Mu-type opioid receptor [3] and 7.39 in assay [4]. In addition, the Selectivity in assay [2] was found to be 7.4.

As for `CC(C)C[C@@H](NC(=O)[C@H](Cc1ccccc1)NC(=O)CNC(=O)[C@@H](C)NC(=O)[C@@H](N)Cc1ccc(O)cc1)C(=O)O` [DADLE], the pIC50 in assay [8] was 8.77; against Mu-type opioid receptor [7], 7.54.

As to `CN1CCC2(c3cccc(O)c3)CC1Cc1[nH]c3ccccc3c12` (single isomer, unassigned; (-)) [listing 2 of 2 here], the pIC50 was 7.85 on Mu-type opioid receptor [3], 6.41 in assay [6], 8.25 in assay [4] and 5.63 against Mu-type opioid receptor [7].
